Results published in ChEMBL document CHEMBL3351484, “Positive allosteric modulators of 2-amino-3-(3-hydroxy-5-methylisoxazol-4-yl)propionic acid receptors belonging to 4-cyclopropyl-3,4-dihydro-2h-1,2,4-pyridothiadiazine dioxides and diversely chloro-substituted 4-cyclopropyl-3,4-dihydro-2H-1,2,4-benzothiadiazine 1,1-dioxides” (J Med Chem, 2014).
Activity calls are given as the source filed them. The calls are words filed in the database; no cut-off is given here.

Assays:
[1] = tested on: Primary neuron; test: Potentiation of AMPA receptor in rat embryonic cortex primary neuronal culture assessed as concentration required to 2-fold increase in AMPA-induced membrane depolarization by microplate reader; type: cell membranes
How it was run: (§1)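 Primary cultures of rat embryonic cortical neurons; depolarization evoked by 300 μM AMPA read with fluorescent membrane potential dyes on an imaging plate reader. EC2× is the modulator level doubling the AMPA response (geometric mean, 95% CI).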

[2] = tested on: Primary neuron; test: Positive allosteric modulation of AMPA receptor in rat embryonic cortex primary neuronal culture assessed as maximal increase in AMPA-induced membrane depolarization normalized to AMPA-evoked response by microplate reader; type: cell membranes; how it was run: as §1
[3] = species on record: Rattus norvegicus; test: Positive allosteric modulation of AMPA receptor in rat hippocampal slice assessed as increase in AMPA-mediated presynaptic noradrenaline release; type: tissue-based; parameters: concentration or dose not given beside the values; settings: Hippocampus
How it was run: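 Rat hippocampal slices, [3H]noradrenaline release evoked by (S)-AMPA 10 μM, modulator at 300 μM; release given as percent of (S)-AMPA alone taken as 100%.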

[4] = target: Glutamate receptor 2 (Homo sapiens, UniProt P42262); test: Binding affinity to GluA2-LBD-L483Y-N754S complex (unknown origin) by isothermal titration calorimetry
How it was run: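 Direct ITC titration at 25 °C. 20 × 2 μL injections at 3 min, the first 0.4 μL. First point discarded and dilution heat subtracted before a single-site fit. Mean of three titrations.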

[5] = Positive allosteric modulation of AMPA receptor in rat embryonic cortex primary neuronal culture assessed as increase in AMPA-induced membrane depolarization by microplate reader; type: cell membranes; settings: primary neuron; how it was run: as §1
[6] = species on record: Rattus norvegicus; test: Positive allosteric modulation of AMPA receptor in rat hippocampal slice assessed as area of AMPA-mediated […] postsynaptic field potential in CA1 area at 3 uM; type: tissue-based; settings: Hippocampus
How it was run: (§2)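 Rat hippocampal slices perfused with medium containing 1.2 mM Mg2+; field EPSPs recorded in CA1 after electrical stimulation of Schaffer collaterals. Area, amplitude and half-width normalized to the 10 min baseline as 100%, reported as percent increase, mean ± SEM (n = 3–4).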

[7] = species on record: Rattus norvegicus; test: Positive allosteric modulation of AMPA receptor in rat hippocampal slice assessed as area of AMPA-mediated […] postsynaptic field potential in CA1 area at 10 uM; type: tissue-based; settings: Hippocampus; how it was run: as §2
[8] = species on record: Rattus norvegicus; test: Positive allosteric modulation of AMPA receptor in rat hippocampal slice assessed as amplitude of AMPA-mediated […] postsynaptic field potential in CA1 area at 3 uM; type: tissue-based; settings: Hippocampus; how it was run: as §2
[9] = species on record: Rattus norvegicus; test: Positive allosteric modulation of AMPA receptor in rat hippocampal slice assessed as amplitude of AMPA-mediated […] postsynaptic field potential in CA1 area at 10 uM; type: tissue-based; settings: Hippocampus; how it was run: as §2
[10] = species on record: Rattus norvegicus; test: Positive allosteric modulation of AMPA receptor in rat hippocampal slice assessed as half-width of AMPA-mediated […] postsynaptic field potential in CA1 area at 3 uM; type: tissue-based; settings: Hippocampus; how it was run: as §2
[11] = species on record: Rattus norvegicus; test: Positive allosteric modulation of AMPA receptor in rat hippocampal slice assessed as half-width of AMPA-mediated […] postsynaptic field potential in CA1 area at 10 uM; type: tissue-based; settings: Hippocampus; how it was run: as §2
[12] = Drug uptake in mouse brain at 3 mg/kg, po qd after 20 mins by LC-MS/MS analysis; type: ADME, organism-based; parameters: dose 3 mg/kg, route oral; settings: read-out: Drug uptake
How it was run: (§3)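 NMRI mice dosed orally, killed by decapitation 20 min later; brain and blood rapidly removed and frozen, compound quantified by LC−MS/MS. Brain in ng/g, plasma in ng/mL; n = 3.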

[13] = Drug uptake in mouse plasma at 3 mg/kg, po qd after 20 mins by LC-MS/MS analysis; type: ADME, organism-based; parameters: dose 3 mg/kg, route oral; how it was run: as §3
[14] = Ratio of drug level in mouse brain to plasma at 3 mg/kg, po qd after 20 mins by LC-MS/MS analysis; type: ADME, organism-based; parameters: dose 3 mg/kg, route oral
How it was run: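 Oral dosing in NMRI mice, 20 min before decapitation; brain and plasma levels measured by LC−MS/MS (n = 3), ratio taken as [brain]/[plasma] in mL/g.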

[15] = tested on: Hippocampus; test: Potentiation of high-frequency stimulation-induced synaptic response in Wistar rat hippocampal dentate gyrus assessed as excitatory postsynaptic field potential at 3 mg/kg, ip after 3 hrs; type: functional, organism-based; parameters: dose 3 mg/kg
How it was run: (§4)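 Anesthetized Wistar rats dosed ip; perforant-path stimulation with dentate gyrus responses. 1 h after dosing, LTP induced by tetanic high-frequency stimulation and responses followed 3 h; eight responses averaged (every 2 min), normalized to 60 min baseline. n = 8 per group; Dunnett test after two-way ANOVA versus vehicle.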

[16] = tested on: Hippocampus; test: Potentiation of high-frequency stimulation-induced synaptic response in Wistar rat hippocampal dentate gyrus assessed as excitatory postsynaptic field potential at 10 mg/kg, ip after 3 hrs; type: functional, organism-based; parameters: dose 10 mg/kg; how it was run: as §4
[17] = tested on: Hippocampus; test: Potentiation of high-frequency stimulation-induced synaptic response in Wistar rat hippocampal dentate gyrus assessed as increase in long-term potentiation at 10 mg/kg, ip after 1 hr; type: functional, organism-based; parameters: dose 10 mg/kg; how it was run: as §4
[18] = tested on: Hippocampus; test: Potentiation of tetanus-induced synaptic response in Wistar rat hippocampal dentate gyrus at 3 mg/kg, ip measured first 18 mins; type: functional, organism-based; parameters: dose 3 mg/kg
How it was run: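 Anesthetized Wistar rats, dosed ip at 3 or 10 mg/kg, n = 8 per group. Dentate gyrus responses evoked by perforant-path stimulation every 2 min, averaged over eight stimulations and normalized to the 60 min baseline. High-frequency tetanus given 1 h after dosing, with recording for 3 h. Potentiation duration judged per group against the 6 min pre-tetanus period.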

[19] = tested on: Hippocampus; test: Potentiation of tetanus-induced synaptic response in Wistar rat hippocampal dentate gyrus at 3 mg/kg, ip measured during 42 mins; type: functional, organism-based; parameters: dose 3 mg/kg
[20] = tested on: Mus musculus; test: Increase in object recognition task in CD1 mouse at 1 mg/kg, po after 24 hrs; type: functional, organism-based; parameters: dose 1 mg/kg
How it was run: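 Three-session test (habituation, familiarization, recognition) given at 24 h intervals in CD1 mice, compound given orally 1 h before each session. Durations of exploring new versus familiar objects recorded; mean + SEM, paired Student's t test versus familiar object.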

Chain of Glutamate receptor 2 (P42262 whole entry, the tested form may be a part): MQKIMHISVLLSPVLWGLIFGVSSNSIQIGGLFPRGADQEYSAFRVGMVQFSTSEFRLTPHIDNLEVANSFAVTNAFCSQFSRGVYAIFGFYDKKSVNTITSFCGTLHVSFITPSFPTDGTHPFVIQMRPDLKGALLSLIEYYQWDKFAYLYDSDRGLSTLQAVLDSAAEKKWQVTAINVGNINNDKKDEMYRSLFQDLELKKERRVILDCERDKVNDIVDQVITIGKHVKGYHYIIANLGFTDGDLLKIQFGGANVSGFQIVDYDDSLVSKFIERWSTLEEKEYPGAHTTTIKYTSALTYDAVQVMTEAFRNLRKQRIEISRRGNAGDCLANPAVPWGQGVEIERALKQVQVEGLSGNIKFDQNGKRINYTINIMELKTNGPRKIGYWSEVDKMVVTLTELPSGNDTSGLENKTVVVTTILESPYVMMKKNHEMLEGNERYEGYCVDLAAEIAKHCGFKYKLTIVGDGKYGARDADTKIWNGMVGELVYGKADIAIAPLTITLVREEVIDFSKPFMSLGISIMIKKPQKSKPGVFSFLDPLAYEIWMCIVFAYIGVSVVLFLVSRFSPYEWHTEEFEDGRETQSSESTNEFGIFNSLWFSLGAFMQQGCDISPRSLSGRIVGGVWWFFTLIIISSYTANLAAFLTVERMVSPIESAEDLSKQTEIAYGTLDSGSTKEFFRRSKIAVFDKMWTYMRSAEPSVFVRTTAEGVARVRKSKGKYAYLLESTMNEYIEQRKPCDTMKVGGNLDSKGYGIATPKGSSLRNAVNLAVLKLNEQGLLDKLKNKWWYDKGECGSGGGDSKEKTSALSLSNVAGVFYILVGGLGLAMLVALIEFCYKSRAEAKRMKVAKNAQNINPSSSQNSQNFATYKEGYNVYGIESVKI

Row | Structure (SMILES) | Activity [1] | Emax [2] | Activity [3] | EC50 [5] | other results
1 | O=S1(=O)NCN(C2CC2)c2cccc(Cl)c21 | 2 µM | > 9 | 352% | – | –
2 | O=S1(=O)NCN(C2CC2)c2ccc(F)cc21 | 0.27 µM | 15 | – | 0.9 µM | Kd [4]: 0.35 µM
3 | O=S1(=O)NCN(C2CC2)c2ccncc21 | 4.4 µM | > 11 | 330% | – | –
4 | O=S1(=O)NCN(C2CC2)c2c(Cl)cccc21 | 27.1 µM | > 3 | 196% | – | –
5 | CCN1CNS(=O)(=O)c2cnccc21 | – | – | – | – | Kd [4]: 1200 µM
6 | O=S1(=O)NCN(C2CC2)c2cc(Cl)ccc21 | 5.2 µM | > 5 | 327% | – | –
7 | O=S1(=O)NCN(C2CC2)c2ccc(Cl)cc21 | 0.68 µM | 11 | 411% | 2.9 µM | Activity [6]: 10%; Activity [7]: 145%; Activity [8]: 5.3%; Activity [9]: 58%; Activity [10]: 9%; Activity [11]: 113%; concentration at 20 min [12]: 72.7 ng/g; concentration at 20 min [13]: 64.7 ng/mL; Kp at 20 min [14]: 1.12; Activity [15]: Active; Activity [16]: Active; Activity [17]: Active; Activity [18]: Active; Activity [19]: Active; Activity [20]: Active
8 | O=S1(=O)NCN(C2CC2)c2ncccc21 | 13.9 µM | > 4 | 221% | – | –
9 | O=S1(=O)NCN(C2CC2)c2ncc(Cl)cc21 | 2.4 µM | > 7 | 276% | – | –
10 | O=S1(=O)NCN(C2CC2)c2cccnc21 | 0.35 µM | 10 | 323% | 1.5 µM | –
